Each structure is given as a SMILES string. The source made the active and inactive calls. The rule behind the calls is not given here.

Experimental findings from ChEMBL document CHEMBL3739300, “Chemical Constituents from the Fruiting Bodies of Hexagonia apiaria and Their Anti-inflammatory Activity” (J Nat Prod, 2015) are described below.

Common to all, as to type: functional, cell-based
Assay [1] in a line: Antiinflammatory activity in human neutrophils assessed as inhibition of FMLP/CB-induced superoxide anion generation by spectrophotometry. As to conditions: Neutrophil. An outline of the steps: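 Neutrophils from healthy donors (20−30 y) isolated by dextran sedimentation, Ficoll (1.077 g/mL) centrifugation and hypotonic lysis, kept in Ca2+-free HBSS pH 7.4 at 4 °C. Cells (6 × 10^5/mL) with 0.5 mg/mL ferricytochrome c and 1 mM Ca2+, 37 °C 2 min, drug or 0.1% DMSO 5 min. Stimulated with 100 nM FMLP after 1 μg/mL cytochalasin B, 3 min. SOD-inhibitable (100 U/mL) absorbance at 550 nm; IC50, n = 3−4.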

The test system of the next assay is Neutrophil. In words: (§1) Antiinflammatory activity in human neutrophils assessed as inhibition of FMLP/CB-induced elastase release. In short, it runs like this:
(§2)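 Donor neutrophils (isolated by dextran, Ficoll, hypotonic lysis; Ca2+-free HBSS pH 7.4) at 6 × 10^5/mL with 100 μM MeO-Suc-Ala-Ala-Pro-Val-p-nitroanilide. Equilibrated 37 °C 2 min, drug or 0.1% DMSO vehicle 5 min, then activated with 100 nM FMLP plus 0.5 μg/mL cytochalasin B. Absorbance at 405 nm monitored continuously; percent of FMLP/CB-activated drug-free control; IC50, n = 3−4.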

Assay [2] in a line: as §1. As to conditions: Neutrophil. An outline of the steps: as §2

As to `CC1=C(C)C2(C[C@@H](C)[C@H]3[C@@H](C[C@@]4(C)C5=C(CC[C@]34C)[C@@]3(C)CC[C@@H](O)[C@@](C)(C=O)[C@@H]3CC5)O2)OC1=O` (some centres not stated), the IC50 in assay [1] is over 10 µM. Moreover, the inhibition result in the assay on Neutrophil is “inactive”.
Take `CC1=C(C)C2(C[C@@H](C)[C@H]3[C@@H](C[C@@]4(C)C5=C(CC[C@]34C)[C@@]3(C)CC[C@@H](OC(=O)CC(=O)O)C(C)(C)[C@@H]3CC5)O2)OC1=O` (some centres not stated): the IC50 in assay [1] was determined as 1.9 µM; in assay [2] it was 4.3 µM.
Consider `O=c1cc(N2CCOCC2)oc2c(-c3ccccc3)cccc12` [LY-294002], for which the figures for the IC50 in assay [1] and in assay [2] were 0.4 µM and 1.5 µM, respectively.
`COC(=O)CC(=O)O[C@@H]1CC[C@]2(C)C3=C(CC[C@H]2C1(C)C)[C@]1(C)C[C@H]2OC4(C[C@@H](C)[C@@H]2[C@@]1(C)CC3)OC(=O)C(C)=C4C` (some centres not stated): the IC50 in assay [1] was over 10 µM. In the assay with Neutrophil, the inhibition entry was “inactive”.
`C=C(CC[C@@H](C(=O)O)[C@H]1CC[C@@]2(C)C3=C(CC[C@]12C)[C@@]1(C)C[C@H](O)[C@H](O)C(C)(C)[C@@H]1CC3)C(C)C`: the IC50 was 6 µM in assay [1] and over 10 µM in assay [2].
In the case of `CC1=C(C)C2(C[C@@H](C)[C@H]3[C@@H](C[C@@]4(C)C5=C(CC[C@]34C)[C@@]3(C)CC[C@@H](O)C(C)(C)[C@@H]3CC5)O2)OC1=O` (some centres not stated), in assay [1], the IC50 was over 10 µM. Also, in the assay with Neutrophil, the inhibition entry is “inactive”.
